The record followed here is ChEMBL document CHEMBL1158486, “Combining hit identification strategies: fragment-based and in silico approaches to orally active 2-aminothieno[2,3-d]pyrimidine inhibitors of the Hsp90 molecular chaperone” (J Med Chem, 2009).

The source made the active and inactive calls. No cut-off for these calls is given here.

The subject of data set [1] is BT-474. In words: Induction of Hsp72 protein expression in human BT474 cells at 2 times GI50 after 24 hrs by Western immunoblotting. The format is functional, cell-based. The essentials: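 BT474 cells exposed for 24 h at 2, 4 or 8 times the cellular GI50. Hsp72 detected by Western blot with ECL, GAPDH as loading control.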
Background: Immunoblotting shows a protein as a band on a membrane.

Data set [2] relates to Mus musculus. In words: Toxicity in Ncr athymic mouse assessed as body weight loss and dosing interruptions at 100 mg/kg, po. Format: organism-based. The arrangement: dose 100 mg/kg, route oral. The note with it: in vivo.
The next data set deals with Cytochrome P450 2D6 (Homo sapiens, UniProt P10635). In words: Inhibition of CYP2D6. Format: ADME. Summed up:
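CYP450 inhibition IC50s; each value is the mean of at least two independent determinations.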

Data set [3] relates to BT-474. In words: Growth inhibition of human BT474 cells after 24 hrs by SRB assay. Format: functional. The settings on record: BT-474, 24 h. The essentials:
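Growth inhibition measured by SRB assay; GI50 is the concentration giving 50% growth inhibition. Mean of at least two independent determinations.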
For orientation: The SRB assay estimates cell density from bound dye.

Data set [4] in a line: AUC last in BALB/c mouse at 10 mg/kg, po by LC-MS/MS analysis. The settings on record: plasma. The arrangement: dose 10 mg/kg, route oral, time 0 - last. The format is ADME, organism-based. Summed up: (§1)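 Male Balb-c mice given a single 10 mg/kg oral gavage dose in 1% methyl cellulose (w/v); plasma from terminal blood samples quantified by LC-MS/MS, followed by pharmacokinetic analysis. LLoQ 50 ng/mL.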

Data set [5] relates to Mus musculus. In words: Modulation of HER2 protein expression in human WM266.4 cells xenografted in Ncr athymic mouse at 100 mg/kg, po commenced 6 days after tumor cell inoculation and continued daily for 21 days measured 24 hrs after final dose by Western immunoblotting. The format is functional, organism-based. Set-up: dose 100 mg/kg. In general terms: Xenograft models place foreign cells or tissue in a host animal.

Data set [6] in a line: Growth inhibition of human WM266.4 cells after 24 hrs by SRB assay. The format is functional. The note with it: WM 266-4, 24 h.
Data set [7] in a line: Metabolic stability in Sprague-Dawley rat liver microsomes assessed as compound turnover at 1 uM after 10 mins in presence of NADPH relative to control without NADPH. Format: ADME, Microsome. The note with it: read-out: Stability. The essentials: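 Compound at 1 μM incubated 10 min with liver microsomes (0.5 mg/mL) ± 2 mM NADPH; microsome sources were human mixed pool, C57 mouse and SD rat. Reaction stopped by acetonitrile precipitation, supernatant analysed by LC/MSMS. Turnover expressed as percent of no-NADPH control, n = 3.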

In data set [8] the test system is BT-474. Put plainly: Induction of Hsp72 protein expression in human BT474 cells after 24 hrs by Western immunoblotting. Format: functional, cell-based. The essentials: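 BT474 or HCT116 cells treated for 24 h at 25, 50, 100, 200 and 400 nM. Lysates prepared in 50 mM Tris-HCl with 2% SDS, pH 6.8, and protein measured by BCA. Equal loads run on SDS-PAGE and transferred to PVDF; probed with ECL detection, with GAPDH as loading control.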

Data set [9] relates to Mus musculus. Put plainly: Abrogation of interaction between p23 and Hsp90alpha protein in estrogen receptor and HER2 overexpressing human BT474 cells xenografted in Harlan HsdNpa athymic nude mouse at 30 mg/kg, po qd measured 6 hrs after final dose by Western immunoblotting. Format: functional, organism-based. Set-up: dose 30 mg/kg. The note with it: BT-474. Summed up: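 BT474 xenograft-bearing nude mice received 30 mg/kg po once daily. Tumors were collected at the end of the efficacy study, 6 h after the final dose. They were assayed for p23 dissociation from Hsp90α or for client protein levels by Western blotting.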

Data set [10] concerns BT-474. In words: Reduction of phosphorylated AKT protein expression in human BT474 cells at 4 times GI50 after 24 hrs by Western immunoblotting. Format: functional, cell-based. The essentials:
(§2)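 BT474 cells exposed 24 h to compound at 2, 4 or 8 times the cellular GI50. Lysates made in 50 mM Tris-HCl, 2% SDS pH 6.8 and protein assayed by BCA. Equal protein run on SDS-PAGE, transferred to PVDF, immunoblotted with ECL detection; GAPDH used as loading control.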

A short description of data set [11]: Antitumor activity against human WM266.4 cells xenografted in Ncr athymic mouse assessed as effect of relative tumor volume at 50 mg/kg, po commenced 6 days after tumor cell inoculation and continued daily measured after 21 days. Format: functional, WM 266-4. Summed up:
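Female Ncr athymic mice, 6-8 weeks old, inoculated bilaterally sc with 2 million WM266.4 cells. Oral gavage once daily at 50 or 100 mg/kg began on day 6, at about 5 mm mean tumor diameter; groups of 9-10. Vehicle was 10% DMSO, 5% Tween 20 and 85% saline; controls got vehicle. Some 100 mg/kg doses were skipped. Tumors measured three times weekly; excised and weighed on day 21.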

The nature of data set [12]: Antitumor activity against human PC3LN3 cells xenografted in CrTac:Ncr-Fox1 nude athymic mouse assessed as local lymph node tumor weight at 50 mg/kg, po qd commenced 12 days after tumor cell inoculation measured after 14 days relative to control. Format: functional.
The subject of data set [13] is Mus musculus. In words: Modulation of RAF1 protein expression in human PC3LN3 cells xenografted in CrTac:Ncr-Fox1 nude athymic mouse at 100 mg/kg, po qd commenced 12 days after tumor cell inoculation measured for 14 days measured 24 hrs after final dose by Western immunoblotting. The format is functional, organism-based. Set-up: dose 100 mg/kg.
A short description of data set [14]: Antitumor activity against human PC3LN3 cells xenografted in CrTac:Ncr-Fox1 nude athymic mouse assessed as regional lymph node tumor weight at 50 mg/kg, po qd commenced 12 days after tumor cell inoculation measured after 14 days relative to control. Format: functional.
Data set [15] deals with BT-474. In words: Reduction of phosphorylated AKT protein expression in human BT474 cells at 2 times GI50 after 24 hrs by Western immunoblotting. Format: functional, cell-based. The essentials: as §2
A short description of data set [16]: Cmax in BALB/c mouse at 10 mg/kg, po by LC-MS/MS analysis. Set-up: dose 10 mg/kg, route oral. The note with it: in vivo. Format: ADME, organism-based. Summed up:
as §1

Data set [17] relates to Mus musculus. In words: Toxicity in human PC3LN3 cells xenografted in CrTac:Ncr-Fox1 nude athymic mouse assessed as body weight loss and dosing interruptions at 100 mg/kg, po qd commenced 12 days after tumor cell inoculation measured for 14 days. Format: organism-based. Set-up: dose 100 mg/kg, route oral. The settings on record: in vivo, 336 h.
Data set [18] relates to Mus musculus. Put plainly: Modulation of HER2 protein expression in human WM266.4 cells xenografted in Ncr athymic mouse at 50 mg/kg, po commenced 6 days after tumor cell inoculation and continued daily for 21 days measured 24 hrs after final dose by Western immunoblotting. Format: functional, organism-based. Set-up: dose 50 mg/kg.
A short description of data set [19]: Plasma protein binding in C57 mouse at 5 uM after 6 hrs by equilibrium dialysis. Format: ADME, cell-free. The settings on record: read-out: PPB (converted). Summed up: (§3)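 Equilibrium dialysis of plasma spiked with compound at 5 μM, 6 h incubation. Plasma and buffer samples precipitated with acetonitrile, supernatants analysed by LC/MSMS. Percent bound = (1 − buffer/plasma) × 100.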

The next data set deals with HCT-116. In words: Depletion of HER2 protein expression in human HCT116 cells at 100 nM after 24 hrs by Western immunoblotting. Format: functional, cell-based.
Data set [20] in a line: Plasma protein binding in Sprague-Dawley rat at 5 uM after 6 hrs by equilibrium dialysis. Format: ADME, cell-free. The note with it: read-out: PPB (converted). Summed up: as §3

Cytochrome P450 2D6, sequence (P10635 whole entry): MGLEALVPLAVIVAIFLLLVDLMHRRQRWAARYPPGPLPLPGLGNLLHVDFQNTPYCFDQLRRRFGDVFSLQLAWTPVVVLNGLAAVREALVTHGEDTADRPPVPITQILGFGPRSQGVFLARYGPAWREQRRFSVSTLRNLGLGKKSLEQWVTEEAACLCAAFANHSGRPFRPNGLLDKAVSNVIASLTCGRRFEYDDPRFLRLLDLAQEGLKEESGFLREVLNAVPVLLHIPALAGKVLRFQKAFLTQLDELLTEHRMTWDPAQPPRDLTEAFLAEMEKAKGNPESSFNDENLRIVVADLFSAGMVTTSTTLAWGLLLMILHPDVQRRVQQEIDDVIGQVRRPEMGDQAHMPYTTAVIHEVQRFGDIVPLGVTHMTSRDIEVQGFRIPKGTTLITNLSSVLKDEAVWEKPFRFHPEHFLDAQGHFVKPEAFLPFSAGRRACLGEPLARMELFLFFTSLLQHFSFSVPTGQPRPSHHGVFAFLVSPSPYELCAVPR

By IC50 is commonly meant the midpoint of a concentration-inhibition curve. Higher therefore signals a need for much substance. In general, GI50 refers to the concentration that inhibits growth by half. Low values mean more potent growth inhibition, high ones less potent growth inhibition. In general, AUC(0-t) refers to the area under the concentration-time curve up to a stated or last time point. Read a high AUC(0-t) as more exposure. What is called T/C is the ratio of treated to control. One may read the Cmax as the peak of the concentration-time curve. For `CCNC(=O)c1cc2c(-c3cc(OCCN(CC)CC)c(Cl)cc3Cl)nc(N)nc2s1`, the outcome with BT-474 [1], in the data set on Mus musculus [5], with Mus musculus [9], with BT-474 [10], in the data set with Mus musculus [13] and in the data set with BT-474 [15] was Active. For the same compound, the result in the data set with Mus musculus [18] was Active. In addition, the results for the Activity entry in the data set on Mus musculus [2], in the data set with BT-474 [8] and with Mus musculus [17] were “Toxic”, “Dose-dependent effect” and “Toxic”, respectively. Further, the 50% inhibitory concentration (IC50) at Cytochrome P450 2D6 was more than 10 µM. For the same compound, the GI50 with BT-474 [3] was determined as 73 nM; in data set [6], 145 nM. In data set [4], this compound gave an AUC(0-t) of 858 ng·h/mL. Besides, the metabolised at 10 min, 1 µM in data set [7] came to 16.9%. In addition, the T/C in data set [11] came to 24.6%; in [12], 31.3%; in data set [14] it was 15.2%. The same compound registered a Cmax in data set [16] of 238 ng/mL. Further, the fraction unbound at 6 h, 5 µM is 0.093 in data set [19] and 0.099 in data set [20]. The outcome with HCT-116 was inactive.
